Measured values of several laboratories.
Compare with care: the assays were run in different laboratories.
KIT V559D/V654A: Mast/stem cell growth factor receptor Kit (KIT, Homo sapiens, UniProt P10721, V559D/V654A)
KIT T670I/V559D: Mast/stem cell growth factor receptor Kit (KIT, Homo sapiens, UniProt P10721, T670I/V559D)
KIT L576P: Mast/stem cell growth factor receptor Kit (KIT, Homo sapiens, UniProt P10721, L576P)
KIT D816H: Mast/stem cell growth factor receptor Kit (KIT, Homo sapiens, UniProt P10721, D816H)
KIT V559D: Mast/stem cell growth factor receptor Kit (KIT, Homo sapiens, UniProt P10721, V559D)
KIT autoinhibited: Mast/stem cell growth factor receptor Kit, autoinhibited (KIT, Homo sapiens, UniProt P10721)
KIT: Mast/stem cell growth factor receptor Kit (KIT, Homo sapiens, UniProt P10721)
KIT A829P: Mast/stem cell growth factor receptor Kit (KIT, Homo sapiens, UniProt P10721, A829P)
KIT D816V: Mast/stem cell growth factor receptor Kit (KIT, Homo sapiens, UniProt P10721, D816V)

Compound	target	test	setting	remaining binding [%]
O=c1nc(-c2ccccn2)sc2ccccc12	KIT V559D/V654A	binding, competition with immobilised ligand	1 µM	100
O=C(Nc1c[nH]nc1C(=O)NC1CCNCC1)c1cc(F)cc(F)c1	KIT T670I/V559D	binding, competition with immobilised ligand	1 µM	100
Cc1cc(NC(=O)c2cccc(S(F)(F)(F)(F)F)c2)cc(-n2ccn3nc(-c4cccnc4)cc23)c1	KIT L576P	cell-free assay, competition with immobilised ligand	1 µM	100
CN1CCN(c2ccc(Nc3nccc(-c4cccc([N+](=O)[O-])c4)n3)cc2C(F)(F)F)CC1	KIT V559D/V654A	binding	10 µM	0
O=C(NCCCN1CCOCC1)c1ccc(Nc2nccc(-c3cc4ccccc4s3)n2)cc1	KIT D816H	binding, competition with immobilised ligand	1 µM	20
CN(C)c1nccc(-c2cnn3ncccc23)n1	KIT L576P	binding	1 µM	100
O=C(NCCCN1CCOCC1)c1ccc(Nc2ncc(Cl)c(-c3ccc(Cl)s3)n2)cc1	KIT T670I/V559D	binding, competition with immobilised ligand	1 µM	2.3
COc1ccnn2ncc(-c3ccnc(N(C)C)n3)c12	KIT V559D	binding	1 µM	100
COc1ccc2cc(OCC3(C(=O)O)CN(C(=O)c4ccc(F)cc4)C3)ccc2c1	KIT T670I/V559D	cell-free assay, competition with immobilised ligand	1 µM	100
O=C(c1ccc(Nc2nccc(-c3cc4ccccc4s3)n2)cc1)N1CCC(N2CCCC2)CC1	KIT autoinhibited	binding, competition with immobilised ligand	1 µM	66
COc1cnc(Nc2cccc(S(N)(=O)=O)c2)nc1N1CCN(c2ccccc2)C(=O)C1	KIT	binding, competition with immobilised ligand	1 µM	98
O=C(c1ccc(Nc2ncc(Cl)c(-c3cc4ccccc4s3)n2)cc1)N1CCC(N2CCCC2)CC1	KIT A829P	binding, competition with immobilised ligand	1 µM	19
C=CC(=O)N1CCC(C(=O)NCC(=O)N2CCN(c3nc(-c4cnc(N)nc4C(F)F)nc(N4CCOCC4)n3)CC2)CC1	KIT D816V	binding, competition with immobilised ligand	1 µM	79
O=C(N1CCS(=O)(=O)CC1)N1C[C@H](c2ccc(OC(F)(F)F)cc2)C[C@H](c2nc(C3CC3)no2)C1	KIT A829P	cell-free assay, competition with immobilised ligand	1 µM	100
Nc1ncc2c(n1)-c1c([nH]c3ccc(C#CC4CC4)cc13)CCCC2	KIT D816V	binding, competition with immobilised ligand	1 µM	100
CN1CCN(c2ccc(Nc3nccc(-c4ccccc4)n3)cc2C(F)(F)F)CC1	KIT T670I/V559D	binding	10 µM	0.15
CN(C)C(=O)Cn1cc(-c2nc(C3(c4ccc(-c5cnc(N)nc5)cc4)CC3)no2)cn1	KIT	cell-free assay, competition with immobilised ligand	1 µM	93
CCN1CCN(Cc2ccc(C(=O)Nc3ccc(C)c(Oc4ccc5c(c4)CC(=O)N5)c3)cc2C(F)(F)F)CC1	KIT autoinhibited	binding, competition with immobilised ligand	1 µM	100

Compound	target	test	setting	remaining binding [%]
C[C@H]1CCN(c2nccc(-c3cnn4ncccc34)n2)C1	KIT A829P	binding	1 µM	83
CC(C)(O)c1cncc(-c2nc3ccc(F)cc3n2C2CC2)c1	KIT A829P	cell-free assay, competition with immobilised ligand	1 µM	100
O=C(c1ccc(Nc2ncc(Cl)c(-c3ccc(Cl)s3)n2)cc1)N1CCC(N2CCCC2)CC1	KIT T670I/V559D	binding, competition with immobilised ligand	1 µM	0.75
F[C@@H]1CCN(c2nccc(-c3cnn4ncccc34)n2)C1	KIT A829P	binding	1 µM	74
c1cncc(-c2cccc(Nc3nccc(NC4CCCCC4)n3)c2)c1	KIT V559D/V654A	binding, competition with immobilised ligand	10 µM	43
CN(c1nccc(-c2cnn3ncccc23)n1)C1CC1	KIT	binding	1 µM	89
CNC(=O)[C@@H]1CC[C@@H](n2c(-c3ccc4cnccc4c3)nc3ccc(C(=O)NCc4cccc(C(N)=O)c4)cc32)C1	KIT	binding, competition with immobilised ligand	1 µM	100
COc1ncc2cc3ccccc3nc2c1C#N	KIT A829P	cell-free assay, competition with immobilised ligand	5 µM	100
Cc1cnn2ncc(-c3ccnc(N(C)C)n3)c2c1	KIT V559D	binding	1 µM	100
O=C(Nc1cccnn1)N1CC(C/C=C/c2cncc(Oc3ccc(C(F)(F)F)cn3)n2)C1	KIT V559D/V654A	cell-free assay, competition with immobilised ligand	1 µM	100
Cc1cnc(Nc2ccc(C(=O)N3CCC(N4CCCC4)CC3)cc2)nc1-c1cc2ccccc2s1	KIT D816H	binding, competition with immobilised ligand	1 µM	7.8
C[C@@H](c1ccc(-n2cnc3c(N)ncnc32)cc1)N1CCc2nn(C)c(Cc3ccccc3)c2C1=O	KIT D816V	binding, competition with immobilised ligand	0.1 µM	99
C[C@@H]1CN(c2ccc3ncc(-c4ccc5[nH]nc(C6CC6)c5c4)n3n2)C[C@H](C)O1	KIT	binding, competition with immobilised ligand	50 nM	96
Cn1cc(Cl)c2c(Oc3c(F)cc(Nc4cc(Cl)nc(N)n4)cc3F)ccnc21	KIT A829P	cell-free assay, competition with immobilised ligand	0.1 µM	63
O=C(NCC1CCOCC1)c1n[nH]cc1NC(=O)c1c(F)cccc1F	KIT V559D	binding, competition with immobilised ligand	1 µM	100
CN(C)c1nccc(-c2cnc3ncccn23)n1	KIT T670I/V559D	binding	1 µM	92
COc1cnc(Nc2cccc(S(N)(=O)=O)c2)nc1N1CCN(c2ccccc2)CC1	KIT D816H	binding, competition with immobilised ligand	1 µM	66
